Source: ChEMBL document CHEMBL1122745, “In the search for new anticancer drugs. 9. Synthesis and anticancer activity of spin-labeled analogues of N,N:N',N':N",N"-Tri-1,2-ethanediylphosphoric triamide and N,N:N',N':N",N"-tri-1,2-ethanediylphosphorothioic triamide” (1984)
Where “and” joins values, the source holds several entries; their conditions need not be identical. Equal entries are not always repeated.

Key:
Mus musculus [1] = assay: In vivo evaluation of percent increase in life span (ILS) against P388 lymphocytic leukemia in infected CD2F1 male mice and at 30 dose mg/kg; type: functional
Procedure, shortened: (§1)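 P388 lymphocytic leukemia (10⁶ cells) transplanted into male CD2F1 (CDF1) mice, with intraperitoneal treatment once daily for 9 days following the day of transplantation. Groups of 6. Survival days of treated (T) and control (C) mice were compared, and %ILS was calculated as [(T−C)/C]100.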

Mus musculus [2] = assay: In vivo evaluation of percent increase in life span (ILS) against P388 lymphocytic leukemia in infected CD2F1 male mice and at 15 dose mg/kg; type: functional; procedure, shortened: as §1
Mus musculus [3] = assay: (§2) In vivo evaluation of 30 day survival against P388 lymphocytic leukemia in CD2F1 male mice at dose 15 mg/kg; out of 6 mice; type: functional
Procedure, shortened: (§3)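 CD2F1 (CDF1) male mice transplanted with 10⁶ P388 lymphocytic leukemia cells, then dosed intraperitoneally once daily for 9 days starting after the day of transplantation. Groups of 6 mice. Read-out is the number of mice alive at 30 days over the total per group.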

Mus musculus [4] = assay: In vivo evaluation of 30 day survival against P388 lymphocytic leukemia in CD2F1 male mice at dose 30 mg/kg; out of 6 mice; type: functional; procedure, shortened: as §3
Mus musculus [5] = assay: In vivo evaluation of percent increase in life span (ILS) against P388 lymphocytic leukemia in infected CD2F1 male mice and at 10 dose mg/kg; type: functional; procedure, shortened: as §1
Mus musculus [6] = assay: In vivo evaluation of 30 day survival against P388 lymphocytic leukemia in CD2F1 male mice at dose 10 mg/kg; out of 6 mice; type: functional; procedure, shortened: as §3
Mus musculus [7] = assay: as §2; type: functional; procedure, shortened: as §3; remark: listed apart in the source
Mus musculus [8] = assay: (§4) In vivo evaluation of percent increase in life span (ILS) against P388 lymphocytic leukemia in infected CD2F1 male mice and at 80 dose mg/kg; type: functional; procedure, shortened: as §1
Mus musculus [9] = assay: In vivo evaluation of percent increase in life span (ILS) against P388 lymphocytic leukemia in infected CD2F1 male mice and at 160 dose mg/kg; type: functional; procedure, shortened: as §1
Mus musculus [10] = assay: (§5) In vivo evaluation of 30 day survival against P388 lymphocytic leukemia in CD2F1 male mice at dose 160 mg/kg; out of 6 mice; type: functional; procedure, shortened: as §3
Mus musculus [11] = assay: (§6) In vivo evaluation of 30 day survival against P388 lymphocytic leukemia in CD2F1 male mice at dose 80 mg/kg; out of 6 mice; type: functional; procedure, shortened: as §3
Mus musculus [12] = assay: In vivo evaluation of percent increase in life span (ILS) against P388 lymphocytic leukemia in infected CD2F1 male mice and at 6 dose mg/kg; type: functional; procedure, shortened: as §1
Mus musculus [13] = assay: In vivo evaluation of percent increase in life span (ILS) against P388 lymphocytic leukemia in infected CD2F1 male mice and at 3 dose mg/kg; type: functional; procedure, shortened: as §1
Mus musculus [14] = assay: In vivo evaluation of 30 day survival against P388 lymphocytic leukemia in CD2F1 male mice at dose mg/kg; out of 6 mice; type: functional; procedure, shortened: as §3
Mus musculus [15] = assay: In vivo evaluation of 30 day survival against P388 lymphocytic leukemia in CD2F1 male mice at dose 25 mg/kg; out of 6 mice; type: functional; procedure, shortened: as §3
Mus musculus [16] = assay: (§7) In vivo evaluation of 30 day survival against P388 lymphocytic leukemia in CD2F1 male mice at dose 20 mg/kg; out of 6 mice; type: functional; procedure, shortened: as §3
Mus musculus [17] = assay: In vivo evaluation of percent increase in life span (ILS) against P388 lymphocytic leukemia in infected CD2F1 male mice and at 20 dose mg/kg; type: functional; procedure, shortened: as §1
Mus musculus [18] = assay: In vivo evaluation of percent increase in life span (ILS) against P388 lymphocytic leukemia in infected CD2F1 male mice and at 25 dose mg/kg; type: functional; procedure, shortened: as §1
Mus musculus [19] = assay: as §7; type: functional, organism-based; parameters: dose 20 mg/kg; procedure, shortened: as §3
Mus musculus [20] = assay: as §7; type: functional; procedure, shortened: as §3; remark: listed apart in the source
Mus musculus [21] = assay: In vivo evaluation of percent increase in life span (ILS) against P388 lymphocytic leukemia in infected CD2F1 male mice and at dose mg/kg; type: functional; procedure, shortened: as §1
Mus musculus [22] = assay: In vivo evaluation of percent increase in life span (ILS) against P388 lymphocytic leukemia in infected CD2F1 male mice and at 12 dose mg/kg; type: functional; procedure, shortened: as §1
Mus musculus [23] = assay: In vivo evaluation of 30 day survival against P388 lymphocytic leukemia in CD2F1 male mice at dose 12 mg/kg; out of 6 mice; type: functional; procedure, shortened: as §3
Mus musculus [24] = assay: In vivo evaluation of 30 day survival against P388 lymphocytic leukemia in CD2F1 male mice at dose 6 mg/kg; out of 6 mice; type: functional; procedure, shortened: as §3
Mus musculus [25] = assay: In vivo evaluation of 30 day survival against P388 lymphocytic leukemia in CD2F1 male mice at dose 7.5 mg/kg; out of 6 mice; type: functional; procedure, shortened: as §3
Mus musculus [26] = assay: (§8) In vivo evaluation of 30 day survival against P388 lymphocytic leukemia in CD2F1 male mice at dose 40 mg/kg; out of 6 mice; type: functional, organism-based; parameters: dose 40 mg/kg; procedure, shortened: as §3
Mus musculus [27] = assay: as §6; type: functional, organism-based; parameters: dose 80 mg/kg; procedure, shortened: as §3
Mus musculus [28] = assay: as §5; type: functional, organism-based; parameters: dose 160 mg/kg; procedure, shortened: as §3
Mus musculus [29] = assay: as §4; type: functional, organism-based; procedure, shortened: as §1
Mus musculus [30] = assay: In vivo evaluation of percent increase in life span (ILS) against P388 lymphocytic leukemia in infected CD2F1 male mice and at 40 dose mg/kg; type: functional; procedure, shortened: as §1
Mus musculus [31] = assay: In vivo evaluation of percent increase in life span (ILS) against P388 lymphocytic leukemia in infected CD2F1 male mice and at dose; type: functional; procedure, shortened: as §1
Mus musculus [32] = assay: as §8; type: functional; procedure, shortened: as §3

CC1(C)CC(OC(=O)NP(=O)(N2CC2)N2CC2)CC(C)(C)N1O
ILS (Mus musculus [1]): 48%
ILS (Mus musculus [2]): 25%
30 day survival / total (Mus musculus [3]): 0
30 day survival / total (Mus musculus [4]): 0

CC1(C)CC(NP(=S)(N2CC2)N2CC2)CC(C)(C)N1O
ILS (Mus musculus [2]): 34%
ILS (Mus musculus [5]): 25%
30 day survival / total (Mus musculus [3]): 0
30 day survival / total (Mus musculus [6]): 0

CN(C1CC(C)(C)NC(C)(C)C1)P(=S)(N1CC1)N1CC1
ILS (Mus musculus [2]): 33%
ILS (Mus musculus [5]): 20%
30 day survival / total (Mus musculus [3]): 0
30 day survival / total (Mus musculus [6]): 0

CC1(C)CC(OP(=O)(N2CC2)N2CC2)CC(C)(C)N1[O]
ILS (Mus musculus [2]): 5%
ILS (Mus musculus [5]): 29%
30 day survival / total (Mus musculus [7]): 0
30 day survival / total (Mus musculus [6]): 0

CC1(C)CC(OP(=S)(NCCCl)NCCCl)CC(C)(C)N1O
ILS (Mus musculus [8]): 15%
ILS (Mus musculus [9]): 33%
30 day survival / total (Mus musculus [10]): 0
30 day survival / total (Mus musculus [11]): 0

S=P(N1CC1)(N1CC1)N1CC1 [THIOTEPA]
ILS (Mus musculus [12]): 141%
ILS (Mus musculus [13]): 83%
30 day survival / total (Mus musculus [14]): 0

CC1(C)CC(NP(=S)(N2CC2)N2CC2)CC(C)(C)N1[O]
30 day survival / total (Mus musculus [15]): 0
ILS (Mus musculus [5]): 34%
30 day survival / total (Mus musculus [16]): 0
ILS (Mus musculus [17]): 52%
ILS (Mus musculus [18]): 96%
30 day survival / total (Mus musculus [6]): 0

CN(C1CC(C)(C)N(O)C(C)(C)C1)P(=S)(N1CC1)N1CC1
30 day survival / total (Mus musculus [16]): 0
30 day survival / total (Mus musculus [3]): 0
ILS (Mus musculus [17]): 4%

CN(C1CC(C)(C)N([O])C(C)(C)C1)P(=S)(NCCCl)N1CC1 (centres undefined)
ILS (Mus musculus [2]): 20%
ILS (Mus musculus [5]): 13%
30 day survival / total (Mus musculus [19]): 0
30 day survival / total (Mus musculus [7]): 0

CN(C1CC(C)(C)N([O])C(C)(C)C1)P(=S)(N1CC1)N1CC1
30 day survival / total (Mus musculus [20]): 0
ILS (Mus musculus [21]): 27% and 16%
30 day survival / total (Mus musculus [7]): 0

CC1(C)CC(OP(=S)(N2CC2)N2CC2)CC(C)(C)N1[O]
ILS (Mus musculus [2]): -8%
ILS (Mus musculus [22]): 103%
30 day survival / total (Mus musculus [23]): 1
30 day survival / total (Mus musculus [3]): 0
ILS (Mus musculus [12]): 45%
30 day survival / total (Mus musculus [24]): 0

CC1(C)CC(OP(=S)(N2CC2)N2CC2)CC(C)(C)N1O
30 day survival / total (Mus musculus [16]): 0
30 day survival / total (Mus musculus [3]): 0
30 day survival / total (Mus musculus [25]): 0

CC1(C)CC(OP(=S)(NCCCl)NCCCl)CC(C)(C)N1[O]
30 day survival / total (Mus musculus [20]): 0
30 day survival / total (Mus musculus [26]): 0
30 day survival / total (Mus musculus [27]): 0
ILS (Mus musculus [9]): 44%
30 day survival / total (Mus musculus [28]): 0
ILS (Mus musculus [29]): 30%
ILS (Mus musculus [30]): 17% and 13%

CC1(C)CC(OP(=O)(N2CC2)N2CC2)CC(C)(C)N1O
30 day survival / total (Mus musculus [3]): 0
ILS (Mus musculus [31]): -2% and 23%
30 day survival / total (Mus musculus [6]): 0

CC1(C)CC(OC(=O)NP(=O)(N2CC2)N2CC2)CC(C)(C)N1[O]
ILS (Mus musculus [1]): 81%
ILS (Mus musculus [2]): 42%

CC1(C)CC(NP(=S)(N2CC2)N2CC2)CC(C)(C)N1
ILS (Mus musculus [1]): 41%
30 day survival / total (Mus musculus [32]): 0
30 day survival / total (Mus musculus [4]): 0
ILS (Mus musculus [30]): 88%
